“And” between values parts separate entries of the source, which are not always exact repeats. Equal entries are not always repeated.
Test system: HEK-293T
Assay: Multiplex assay against HEK293T;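 for Population Tubulin-Different-Phenotype (%): share of the cells with healthy nuclei that show this phenotype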
Type: toxicity, cell-based
Settings: human
In short: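 Cells were classed with CellPathfinder machine-learning gating, first as Hoechst high-intensity objects or normal cells, then (normal cells) as healthy, pyknosed or fragmented nuclei, and finally (pyknosed cells) as mitotic or apoptotic. Staining of live cells at seeding used Hoechst33342, BioTracker Green Microtubule Cytoskeleton Dye, MitoTracker Red and Annexin V Alexa Fluor 680, with imaging on a CQ1 microscope at 37°C and 5% CO2 after compound addition. Tubulin, mitochondrial-mass and membrane-permeability phenotypes are per cents of healthy-nucleus cells.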

[1] = 12 h, 1 µM, compound concentration 1 uM, replicate 1
[2] = 12 h, 1 µM, compound concentration 1 uM, replicate 2
[3] = 12 h, 10 µM, compound concentration 10 uM, replicate 1
[4] = 12 h, 10 µM, compound concentration 10 uM, replicate 2
[5] = 24 h, 1 µM, compound concentration 1 uM, replicate 1
[6] = 24 h, 1 µM, compound concentration 1 uM, replicate 2
[7] = 24 h, 10 µM, compound concentration 10 uM, replicate 1
[8] = 24 h, 10 µM, compound concentration 10 uM, replicate 2
[9] = 48 h, 1 µM, compound concentration 1 uM, replicate 1
[10] = 48 h, 1 µM, compound concentration 1 uM, replicate 2
[11] = 48 h, 10 µM, compound concentration 10 uM, replicate 1
[12] = 48 h, 10 µM, compound concentration 10 uM, replicate 2

## CNc1nc(NCc2ccc(NS(C)(=O)=O)cc2Cl)cc(-c2ccccn2)n1
[1]
  Population Apoptotic (%): 52%
  Population Fragmented Nuclei (%): 18%
  Population Healthy Nuclei (%): 36%
  Population Hoechst High Intensity Objects (%): 17%
  Population Membrane Permeable-Phenotype (%): 3%
  Population Mitochondria Different-Phenotype (%): 75%
  Population Mitotic Cells (%): 48%
  Population Normal (%): 82%
  Population Pyknosed Nuclei (%): 44%
  Population Tubulin-Different-Phenotype (%): 38%
  Total Cell Count: 203
[2]
  Population Apoptotic (%): 14%
  Population Fragmented Nuclei (%): 6%
  Population Healthy Nuclei (%): 43%
  Population Hoechst High Intensity Objects (%): 2%
  Population Membrane Permeable-Phenotype (%): 6%
  Population Mitochondria Different-Phenotype (%): 18%
  Population Mitotic Cells (%): 85%
  Population Normal (%): 97%
  Population Pyknosed Nuclei (%): 50%
  Population Tubulin-Different-Phenotype (%): 23%
  Total Cell Count: 273
[3]
  Population Apoptotic (%): 60%
  Population Fragmented Nuclei (%): 9%
  Population Healthy Nuclei (%): 25%
  Population Hoechst High Intensity Objects (%): 14%
  Population Mitochondria Different-Phenotype (%): 95%
  Population Mitotic Cells (%): 39%
  Population Normal (%): 85%
  Population Pyknosed Nuclei (%): 65%
  Population Tubulin-Different-Phenotype (%): 92%
  Total Cell Count: 190
[4]
  Population Apoptotic (%): 25%
  Population Fragmented Nuclei (%): 4%
  Population Healthy Nuclei (%): 18%
  Population Hoechst High Intensity Objects (%): 4%
  Population Membrane Permeable-Phenotype (%): 0%
  Population Mitochondria Different-Phenotype (%): 50%
  Population Mitotic Cells (%): 74%
  Population Normal (%): 95%
  Population Pyknosed Nuclei (%): 76%
  Population Tubulin-Different-Phenotype (%): 73%
  Total Cell Count: 189
[5]
  Population Apoptotic (%): 55%
  Population Fragmented Nuclei (%): 16%
  Population Healthy Nuclei (%): 52%
  Population Hoechst High Intensity Objects (%): 18%
  Population Membrane Permeable-Phenotype (%): 0%
  Population Mitochondria Different-Phenotype (%): 50%
  Population Mitotic Cells (%): 45%
  Population Normal (%): 81%
  Population Pyknosed Nuclei (%): 31%
  Population Tubulin-Different-Phenotype (%): 25%
  Total Cell Count: 234
[6]
  Population Apoptotic (%): 16%
  Population Fragmented Nuclei (%): 4%
  Population Healthy Nuclei (%): 57%
  Population Hoechst High Intensity Objects (%): 5%
  Population Membrane Permeable-Phenotype (%): 7%
  Population Mitochondria Different-Phenotype (%): 14%
  Population Mitotic Cells (%): 83%
  Population Normal (%): 94%
  Population Pyknosed Nuclei (%): 37%
  Population Tubulin-Different-Phenotype (%): 31%
  Total Cell Count: 355
[7]
  Population Apoptotic (%): 63%
  Population Fragmented Nuclei (%): 10%
  Population Healthy Nuclei (%): 29%
  Population Hoechst High Intensity Objects (%): 14%
  Population Membrane Permeable-Phenotype (%): 0%
  Population Mitochondria Different-Phenotype (%): 95%
  Population Mitotic Cells (%): 36%
  Population Normal (%): 85%
  Population Pyknosed Nuclei (%): 60%
  Population Tubulin-Different-Phenotype (%): 87%
  Total Cell Count: 193
[8]
  Population Apoptotic (%): 34%
  Population Fragmented Nuclei (%): 3%
  Population Healthy Nuclei (%): 25%
  Population Hoechst High Intensity Objects (%): 6%
  Population Mitochondria Different-Phenotype (%): 88%
  Population Mitotic Cells (%): 65%
  Population Normal (%): 93%
  Population Pyknosed Nuclei (%): 71%
  Population Tubulin-Different-Phenotype (%): 95%
  Total Cell Count: 177
[9]
  Population Apoptotic (%): 47%
  Population Fragmented Nuclei (%): 15%
  Population Healthy Nuclei (%): 64%
  Population Hoechst High Intensity Objects (%): 8%
  Population Membrane Permeable-Phenotype (%): 2%
  Population Mitochondria Different-Phenotype (%): 24%
  Population Mitotic Cells (%): 52%
  Population Normal (%): 91%
  Population Pyknosed Nuclei (%): 19%
  Population Tubulin-Different-Phenotype (%): 18%
  Total Cell Count: 336
[10]
  Population Apoptotic (%): 14%
  Population Fragmented Nuclei (%): 5%
  Population Healthy Nuclei (%): 76%
  Population Hoechst High Intensity Objects (%): 3%
  Population Membrane Permeable-Phenotype (%): 5%
  Population Mitochondria Different-Phenotype (%): 7%
  Population Mitotic Cells (%): 85%
  Population Normal (%): 96%
  Population Pyknosed Nuclei (%): 18%
  Population Tubulin-Different-Phenotype (%): 26%
  Total Cell Count: 601
[11]
  Population Apoptotic (%): 74%
  Population Fragmented Nuclei (%): 15%
  Population Healthy Nuclei (%): 29%
  Population Hoechst High Intensity Objects (%): 16%
  Population Membrane Permeable-Phenotype (%): 2%
  Population Mitochondria Different-Phenotype (%): 85%
  Population Mitotic Cells (%): 25%
  Population Normal (%): 83%
  Population Pyknosed Nuclei (%): 54%
  Population Tubulin-Different-Phenotype (%): 93%
  Total Cell Count: 189
[12]
  Population Apoptotic (%): 61%
  Population Fragmented Nuclei (%): 5%
  Population Healthy Nuclei (%): 26%
  Population Hoechst High Intensity Objects (%): 5%
  Population Membrane Permeable-Phenotype (%): 7%
  Population Mitochondria Different-Phenotype (%): 76%
  Population Mitotic Cells (%): 38%
  Population Normal (%): 94%
  Population Pyknosed Nuclei (%): 67%
  Population Tubulin-Different-Phenotype (%): 82%
  Total Cell Count: 202

## COc1ccc(Oc2cc(NCCC(F)(F)F)c3ncc(-c4ccc(C(=O)NC5CC5)c(C)c4)n3n2)c(F)c1F [BAY-1217389]
[3]
  Population Apoptotic (%): 50% and 20%
  Population Fragmented Nuclei (%): 25% and 12%
  Population Healthy Nuclei (%): 28% and 63%
  Population Hoechst High Intensity Objects (%): 20% and 13%
  Population Membrane Permeable-Phenotype (%): 17% and 25%
  Population Mitotic Cells (%): 49% and 79%
  Population Normal (%): 79% and 86%
  Population Pyknosed Nuclei (%): 46% and 23%
  Population Tubulin-Different-Phenotype (%): 79% and 68%
  Total Cell Count: 607 and 639
[4]
  Population Apoptotic (%): 21% and 43%
  Population Fragmented Nuclei (%): 5% and 2%
  Population Healthy Nuclei (%): 89% and 86%
  Population Hoechst High Intensity Objects (%): 2% and 5%
  Population Mitotic Cells (%): 78% and 56%
  Population Normal (%): 97% and 94%
  Population Pyknosed Nuclei (%): 5% and 11%
  Population Tubulin-Different-Phenotype (%): 87% and 95%
  Total Cell Count: 1266 and 966
[7]
  Population Apoptotic (%): 53% and 25%
  Population Fragmented Nuclei (%): 25% and 9%
  Population Healthy Nuclei (%): 46% and 80%
  Population Hoechst High Intensity Objects (%): 18% and 7%
  Population Membrane Permeable-Phenotype (%): 9% and 24%
  Population Mitotic Cells (%): 46% and 74%
  Population Normal (%): 81% and 92%
  Population Tubulin-Different-Phenotype (%): 84%
  Total Cell Count: 575 and 704
[8]
  Population Fragmented Nuclei (%): 10% and 4%
  Population Healthy Nuclei (%): 87% and 88%
  Population Hoechst High Intensity Objects (%): 3% and 6%
  Population Mitotic Cells (%): 94% and 68%
  Population Normal (%): 96% and 93%
  Population Tubulin-Different-Phenotype (%): 91% and 95%
  Total Cell Count: 1717 and 1126

Reference: ChEMBL document CHEMBL4689842, “EUbOPEN Chemogenomics Library wave 1” (2021)
